Laboratory results from ChEMBL document CHEMBL2177069, “Novel peptidomimetic compounds containing redox active chalcogens and quinones as potential anticancer agents” (Eur J Med Chem, 2012).

Tests used:
SR = test: Cytotoxicity against human SR cells; format: functional
DU-145 = test: Cytotoxicity against human DU145 cells; format: functional
Saccharomyces cerevisiae [1] = test: Growth inhibition of COX17-deficient Saccharomyces cerevisiae YLL009C mutant at 20 ug/disc after 24 to 48 hrs by agar diffusion assay; format: functional; settings: read-out: DIZ
In short: (§1)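 S. cerevisiae deletion mutants or wild type grown on YPD, seeded into liquid agar medium at an optical density of 0.1. 6 mm paper discs soaked with methanolic compound solution were placed on the plates and incubated at 30 °C. Growth was checked after 1 and 2 days, and the inhibition zone diameter was recorded in mm.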

Saccharomyces cerevisiae [2] = test: Growth inhibition of GSH2-deficient Saccharomyces cerevisiae YOL049W mutant at 20 ug/disc after 24 to 48 hrs by agar diffusion assay; format: functional; settings: read-out: DIZ; in short: as §1
Saccharomyces cerevisiae [3] = test: Growth inhibition of RCK1-deficient Saccharomyces cerevisiae YGL158W mutant at 20 ug/disc after 24 to 48 hrs by agar diffusion assay; format: functional; settings: read-out: DIZ; in short: as §1
Saccharomyces cerevisiae [4] = test: Growth inhibition of POS5-deficient Saccharomyces cerevisiae YPL188W mutant at 20 ug/disc after 24 to 48 hrs by agar diffusion assay; format: functional; settings: read-out: DIZ; in short: as §1
Saccharomyces cerevisiae [5] = test: Growth inhibition of WSC4-deficient Saccharomyces cerevisiae YHL028W mutant at 20 ug/disc 24 to 48 hrs by agar diffusion assay; format: functional; settings: read-out: DIZ; in short: as §1
Saccharomyces cerevisiae [6] = test: Growth inhibition of PST2-deficient Saccharomyces cerevisiae YDR032C mutant at 20 ug/disc 24 to 48 hrs by agar diffusion assay; format: functional; settings: read-out: DIZ; in short: as §1
Saccharomyces cerevisiae [7] = test: Growth inhibition of SOD1-deficient Saccharomyces cerevisiae YJR104C mutant at 20 ug/disc after 24 to 48 hrs by agar diffusion assay; format: functional; settings: read-out: DIZ; in short: as §1
Saccharomyces cerevisiae [8] = test: Growth inhibition of wild type Saccharomyces cerevisiae BY4741 at 20 ug/disc after 24 to 48 hrs by agar diffusion assay; format: functional; settings: read-out: DIZ; in short: as §1
HUVEC = test: Cytotoxicity against human HUVEC cells after 24 hrs by MTT assay; format: cell-based
In short: (§2)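 MTT assay. Cells were seeded at 50,000 cells/mL in medium with 10% fetal calf serum and grown for two days at 37 °C, 10% CO2. Serial dilutions of compound were then added for 24 h. MTT was added (final 0.5 mg/mL) for 2 h, and the formazan was pelleted, washed, dissolved in isopropanol with 0.4% HCl and read at 590 nm. IC50 is the concentration giving 50% of untreated-control absorbance, taken from dose-response curves; mean of two parallel experiments.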

A498 [9] = test: Cytotoxicity against human A498 cells after 24 hrs by MTT assay; format: functional, cell-based; settings: A498, 24 h; in short: as §2
T47D = test: Cytotoxicity against human T47D cells; format: functional
BT-549 = test: Cytotoxicity against human BT549 cells; format: functional
MDA-MB-231 = test: Cytotoxicity against human MDA-MB-231 cells; format: functional
Hs-578T = test: Cytotoxicity against human Hs578T cells; format: functional
MCF7 = test: Cytotoxicity against human MCF7 cells; format: functional
TK-10 = test: Cytotoxicity against human TK10 cells; format: functional
SN12C = test: Cytotoxicity against human SN12C cells; format: functional
CAKI-1 = test: Cytotoxicity against human Caki1 cells; format: functional
A498 [10] = test: Cytotoxicity against human A498 cells; format: functional
[11] = Cytotoxicity against human 786-O cells; format: functional
SK-OV-3 = test: Cytotoxicity against human SKOV3 cells; format: functional
IGROV-1 = test: Cytotoxicity against human IGROV1 cells; format: functional
OVCAR-3 = test: Cytotoxicity against human OVCAR3 cells; format: functional
UACC-62 = test: Cytotoxicity against human UACC62 cells; format: functional
SK-MEL-5 = test: Cytotoxicity against human SK-MEL-5 cells; format: functional
SK-MEL-2 = test: Cytotoxicity against human SK-MEL-2 cells; format: functional
SF-539 = test: Cytotoxicity against human SF539 cells; format: functional
SNB-19 = test: Cytotoxicity against human SNB19 cells; format: functional
SW-620 = test: Cytotoxicity against human SW620 cells; format: functional
HT-29 = test: Cytotoxicity against human HT-29 cells; format: functional
KM12 = test: Cytotoxicity against human KM12 cells; format: functional
HCT-116 = test: Cytotoxicity against human HCT116 cells; format: functional
HCC 2998 = test: Cytotoxicity against human HCC2998 cells; format: functional
COLO 205 = test: Cytotoxicity against human COLO205 cells; format: functional
NCI-H522 = test: Cytotoxicity against human NCI-H522 cells; format: functional
NCI-H460 = test: Cytotoxicity against human NCI-H460 cells; format: functional
NCI-H322M = test: Cytotoxicity against human NCI-H322M cells; format: functional
HOP-92 = test: Cytotoxicity against human HOP92 cells; format: functional
NCI-H23 = test: Cytotoxicity against human NCI-H23 cells; format: functional

CC1=C([Se]CC(OC(=O)[C@@H](CO)NC(=O)OC(C)(C)C)C(=O)NC(C)(C)C)C(=O)c2ccccc2C1=O (stereo partly specified)
GI50 (SR): 0.741 µM | LC50 (SR): > 100 µM | GI50 (DU-145): 1.91 µM | LC50 (DU-145): 6.03 µM | TGI (DU-145; read-out: pTGI (converted)): 3.39 µM | zone of inhibition at 20 µg/disc (Saccharomyces cerevisiae [1]): 13 mm | zone of inhibition at 20 µg/disc (Saccharomyces cerevisiae [2]): 18 mm | zone of inhibition at 20 µg/disc (Saccharomyces cerevisiae [3]): 18 mm | zone of inhibition at 20 µg/disc (Saccharomyces cerevisiae [4]): 11 mm | zone of inhibition at 20 µg/disc (Saccharomyces cerevisiae [5]): 19 mm | zone of inhibition at 20 µg/disc (Saccharomyces cerevisiae [6]): 11 mm | zone of inhibition at 20 µg/disc (Saccharomyces cerevisiae [7]): 22 mm | zone of inhibition at 20 µg/disc (Saccharomyces cerevisiae [8]): 0 mm | IC50 (HUVEC): 3 µM | IC50 (A498 [9]): 5 µM | GI50 (T47D): 0.331 µM | LC50 (T47D): 8.91 µM | TGI (T47D; read-out: pTGI (converted)): 1.07 µM | GI50 (BT-549): 1.58 µM | LC50 (BT-549): 5.37 µM | TGI (BT-549; read-out: pTGI (converted)): 2.95 µM | GI50 (MDA-MB-231): 1.62 µM | LC50 (MDA-MB-231): 6.03 µM | TGI (MDA-MB-231; read-out: pTGI (converted)): 3.16 µM | GI50 (Hs-578T): 2.82 µM | LC50 (Hs-578T): > 100 µM | GI50 (MCF7): 1.74 µM | LC50 (MCF7): 8.91 µM | TGI (MCF7; read-out: pTGI (converted)): 3.98 µM | GI50 (TK-10): 2 µM | LC50 (TK-10): 6.03 µM | TGI (TK-10; read-out: pTGI (converted)): 3.47 µM | GI50 (SN12C): 1.86 µM | LC50 (SN12C): 6.31 µM | TGI (SN12C; read-out: pTGI (converted)): 3.39 µM | GI50 (CAKI-1): 1.74 µM | LC50 (CAKI-1): 6.61 µM | TGI (CAKI-1; read-out: pTGI (converted)): 3.39 µM | GI50 (A498 [10]): 3.63 µM | LC50 (50% lethal concentration) (A498 [10]): 39.8 µM | TGI (A498 [10]; read-out: pTGI (converted)): 15.1 µM | GI50 ([11]; 786-0): 1.95 µM | LC50 ([11]; 786-0): 5.89 µM | TGI ([11]; 786-0, read-out: pTGI (converted)): 3.39 µM | GI50 (SK-OV-3): 1.26 µM | LC50 (SK-OV-3): 5.13 µM | TGI (SK-OV-3; read-out: pTGI (converted)): 2.57 µM | GI50 (IGROV-1): 1.66 µM | LC50 (concentration killing 50% of cells) (IGROV-1): 6.46 µM | TGI (IGROV-1; read-out: pTGI (converted)): 3.24 µM | GI50 (OVCAR-3): 1.78 µM | LC50 (OVCAR-3): 5.62 µM | TGI (OVCAR-3; read-out: pTGI (converted)): 3.16 µM | GI50 (UACC-62): 1.66 µM | LC50 (UACC-62): 5.62 µM | TGI (UACC-62; read-out: pTGI (converted)): 3.02 µM | GI50 (SK-MEL-5): 1.58 µM | LC50 (SK-MEL-5): 5.5 µM | TGI (SK-MEL-5; read-out: pTGI (converted)): 2.95 µM | GI50 (SK-MEL-2): 2.19 µM | LC50 (SK-MEL-2): 9.55 µM | TGI (SK-MEL-2; read-out: pTGI (converted)): 4.57 µM | GI50 (SF-539): 1.58 µM | LC50 (SF-539): 5.89 µM | TGI (SF-539; read-out: pTGI (converted)): 3.09 µM | GI50 (SNB-19): 0.661 µM | LC50 (SNB-19): 4.9 µM | TGI (SNB-19; read-out: pTGI (converted)): 2 µM | GI50 (SW-620): 1.78 µM | LC50 (SW-620): 6.31 µM | TGI (SW-620; read-out: pTGI (converted)): 3.31 µM | GI50 (HT-29): 2.29 µM | LC50 (HT-29): 9.77 µM | TGI (HT-29; read-out: pTGI (converted)): 4.79 µM | GI50 (KM12): 1.51 µM | LC50 (KM12): 5.5 µM | TGI (KM12; read-out: pTGI (converted)): 2.88 µM | GI50 (HCT-116): 1.45 µM | LC50 (HCT-116): 5.37 µM | TGI (HCT-116; read-out: pTGI (converted)): 2.82 µM | GI50 (HCC 2998): 1.82 µM | LC50 (HCC 2998): 5.75 µM | TGI (HCC 2998; read-out: pTGI (converted)): 3.24 µM | GI50 (COLO 205): 1.82 µM | CC50 (COLO 205; read-out: pLC50 (the source's name) (converted)): 6.03 µM | TGI (COLO 205; read-out: pTGI (converted)): 3.31 µM | GI50 (NCI-H522): 1.58 µM | LC50 (NCI-H522): 6.17 µM | TGI (NCI-H522; read-out: pTGI (converted)): 3.16 µM | GI50 (NCI-H460): 0.457 µM | LC50 (NCI-H460): 7.41 µM | TGI (NCI-H460; read-out: pTGI (converted)): 1.78 µM | GI50 (NCI-H322M): 0.447 µM | LC50 (NCI-H322M): 32.4 µM | TGI (NCI-H322M; read-out: pTGI (converted)): 3.72 µM | GI50 (HOP-92): 1.86 µM | LC50 (50% lethal concentration) (HOP-92): 6.31 µM | TGI (HOP-92; read-out: pTGI (converted)): 3.39 µM | GI50 (NCI-H23): 1.48 µM | LC50 (NCI-H23): 6.92 µM | TGI (NCI-H23; read-out: pTGI (converted)): 3.24 µM
